According to article PMC11040122 (Heliyon, 2024):

Experiments:
SlSCP-2 = conditions: read-out: IC50 values reported for natural compounds; cited from earlier work
Sf9 cells = assay: In vitro toxicity / cell growth inhibition rate; format: cell-based, Spodoptera frugiperda; conditions: MTT assay, 72 h of treatment
Outline: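 Sf9 cells (2 × 10^4 cells/mL) in Grace's medium with 10 % FBS, exposed in triplicate to test compound (0.5–100 μM, from DMSO stocks); DMSO negative control. Incubated at 30 °C, humidified, no CO2, for 3–5 days until control wells near confluent. MTT (5 mg/mL) added for 4 h at 30 °C, formazan dissolved in DMSO, A570 read. IR = (1 − At/Ac) × 100; mean ± SD.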

In the case of `CCCCC/C=C\C/C=C\C/C=C\C/C=C\CCCC(=O)O` [arachidonate], the IC50 (SlSCP-2) is listed as 18.1 µM.
In the case of `CCCCCCCCCCCCCCCC(=O)O` [palmitic acid], the IC50 (SlSCP-2) is given as 59.1 µM.
In the case of `CC(C)CCC[C@@H](C)[C@H]1CC[C@H]2[C@@H]3CC=C4C[C@@H](O)CC[C@]4(C)[C@H]3CC[C@]12C` [cholesterol], the IC50 (SlSCP-2) is given as 50.1 µM.
In the case of `CCCCCCCCCCCCCCCCCC(=O)O` [stearic acid], the IC50 (SlSCP-2) is given as 39.8 µM.
For `CCCCCCCC/C=C\CCCCCCCC(=O)O` [oleic acid], the IC50 (SlSCP-2) is listed as 24.4 µM.
In the case of `COc1c(O)cc2oc3cc(O)c(CC=C(C)C)c(O)c3c(=O)c2c1CC=C(C)C` [Alpha-mangostin], the “%IR At 100 μM (percent inhibition of cell growth rate)” value (Sf9 cells) is reported as 52.18%.
